Reference: ChEMBL document CHEMBL1137992, “Long hydrocarbon chain keto diols and diacids that favorably alter lipid disorders in vivo” (J Med Chem, 2004)

Experiments:
[1] = tested on: Rattus norvegicus; experiment: Percentage change of HDL cholesterol levels in obese female Zucker rats after 2 weeks of pre-treatment at a dose of 100 mg/kg/day; format: functional
Procedure, shortened: (§1)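 Obese female Zucker fatty rats were gavaged once daily with 30 or 100 mg/kg/day in 20% EtOH/80% PEG-200 for 2 weeks. Sera were collected after a 6 h fast, before dosing, at 1 week (orbital plexus) and at 2 weeks (cardiac puncture). HDL-C was total cholesterol multiplied by HDL area fraction from gel-filtration lipoprotein profiles. Reported as % change from pretreatment ± SEM.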

[2] = tested on: Rattus norvegicus; experiment: Percentage change of non-HDL cholesterol levels in obese female Zucker rats after 1 week of pre-treatment at a dose of 100 mg/kg/day; format: functional
Procedure, shortened: (§2)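 Female Zucker fatty rats [Crl:(Zuc)-faBR], 10–12 weeks old (400–500 g), acclimated 7 days and fed rodent chow. Dosed once daily by oral gavage in 20% EtOH/80% PEG-200 (v/v), at 0.25% of body weight, for 2 weeks. Blood taken after a 6-h fast: orbital plexus before dosing and at day 7, cardiac puncture at day 14. Serum lipoprotein cholesterol measured by Superose 6 gel filtration with on-line cholesterol detection. Values are % change from pretreatment, mean ± SEM.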

[3] = tested on: Rattus norvegicus; experiment: Percentage change of triglycerides in obese female Zucker rats after 2 weeks of pre-treatment at a dose of 100 mg/kg/day; format: functional; procedure, shortened: as §2
[4] = tested on: Rattus norvegicus; experiment: Percentage change of HDL cholesterol levels in obese female Zucker rats after 1 week of pre-treatment at a dose of 100 mg/kg/day; format: functional; procedure, shortened: as §1
[5] = tested on: Rattus norvegicus; experiment: Percentage change of non-HDL cholesterol levels in obese female Zucker rats after 2 weeks of pre-treatment at a dose of 100 mg/kg/day; format: functional; procedure, shortened: as §2
[6] = tested on: Rattus norvegicus; experiment: Percentage change of triglycerides in obese female Zucker rats after 1 week of pre-treatment at a dose of 100 mg/kg/day; format: functional; procedure, shortened: as §2
[7] = Concentration required for inhibition of lipid synthesis in primary cultures of rat hepatocytes at 300 uM; not active; format: functional; details: Hepatocyte
Procedure, shortened: (§3)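 Primary hepatocytes from male Sprague-Dawley rats (Seglen isolation), plated at 1.5×10^5 cells/cm² on collagen in serum-containing DMEM, switched to serum-free medium after 4 h, grown overnight to monolayers. Cells incubated 4 h with 0.25 μCi [1-14C]acetate/well (1 Ci/mol final) plus 0, 1, 3, 10, 30, 100 or 300 μM compound. Lipids extracted into scintillant and counted; IC50 taken from lipid synthesis rates.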

[8] = tested on: Rattus norvegicus; experiment: Percentage change of non-HDL cholesterol levels in obese female Zucker rats after 1 week of pre-treatment at a dose of 30 mg/kg/day; format: functional; procedure, shortened: as §2
[9] = tested on: Rattus norvegicus; experiment: Percentage change of non-HDL cholesterol levels in obese female Zucker rats after 2 weeks of pre-treatment at a dose of 30 mg/kg/day; format: functional; procedure, shortened: as §2
[10] = tested on: Rattus norvegicus; experiment: Percentage change of triglycerides in obese female Zucker rats after 2 weeks of pre-treatment at a dose of 30 mg/kg/day; format: functional; procedure, shortened: as §2
[11] = tested on: Rattus norvegicus; experiment: Percentage change of HDL cholesterol levels in obese female Zucker rats after 2 weeks of pre-treatment at a dose of 30 mg/kg/day; format: functional; procedure, shortened: as §1
[12] = Concentration required for inhibition of lipid synthesis in primary cultures of rat hepatocytes; value ranges from 100-300 uM; format: functional, cell-based; details: Hepatocyte; procedure, shortened: as §3
[13] = tested on: Rattus norvegicus; experiment: Percentage change of triglycerides in obese female Zucker rats after 1 week of pre-treatment at a dose of 30 mg/kg/day; format: functional; procedure, shortened: as §2
[14] = tested on: Rattus norvegicus; experiment: Percentage change of HDL cholesterol levels in obese female Zucker rats after 1 week of pre-treatment at a dose of 30 mg/kg/day; format: functional; procedure, shortened: as §1
[15] = Concentration required for inhibition of lipid synthesis in primary cultures of rat hepatocytes; value ranges from 3-10 uM; format: functional, cell-based; details: Hepatocyte; procedure, shortened: as §3
[16] = Concentration required for inhibition of lipid synthesis in primary cultures of rat hepatocytes; format: functional, cell-based; details: Hepatocyte; procedure, shortened: as §3
[17] = tested on: Rattus norvegicus; experiment: Percentage change of HDL cholesterol levels in obese female Zucker rats after 2 weeks of pre-treatment at a dose of 59 mg/kg/day; format: functional
[18] = tested on: Rattus norvegicus; experiment: Percentage change of triglycerides in obese female Zucker rats after 2 weeks of pre-treatment at a dose of 59 mg/kg/day; format: functional; procedure, shortened: as §2
[19] = tested on: Rattus norvegicus; experiment: Percentage change of triglycerides in obese female Zucker rats after 1 week of pre-treatment at a dose of 59 mg/kg/day; format: functional; procedure, shortened: as §2
[20] = tested on: Rattus norvegicus; experiment: Percentage change of HDL cholesterol levels in obese female Zucker rats after 1 week of pre-treatment at a dose of […]; format: functional
[21] = tested on: Rattus norvegicus; experiment: Percentage change of non-HDL cholesterol levels in obese female Zucker rats after 2 weeks of pre-treatment at a dose of 59 mg/kg/day; format: functional; procedure, shortened: as §2
[22] = tested on: Rattus norvegicus; experiment: Percentage change of non-HDL cholesterol levels in obese female Zucker rats after 1 week of pre-treatment at a dose of 59 mg/kg/day; format: functional; procedure, shortened: as §2
[23] = tested on: Rattus norvegicus; experiment: Percentage change of non-HDL cholesterol levels in obese female Zucker rats after 1 week of treatment at a dose of 100 mg/kg/day; format: functional; details: in the assay text read “30 mg/kg/day” for “100 mg/kg/day”; procedure, shortened: as §2

Structure (SMILES) | Change [1] | Change [2] | Change [3] | Change [4] | Change [5] | Change [6] | IC50 [16] | further results
CC(C)Cc1ccc(C(C)(CO)CCCCC(=O)CCCCC(C)(CO)c2ccc(CC(C)C)cc2)cc1 (stereo unspecified) | 6% | 27% | -15% | -5% | 34% | -10% |  | inhibition at 300 µM [7]: < 50%
CC(CO)(CCCCC(=O)CCCCC(C)(CO)c1ccccc1)c1ccccc1 (stereo unspecified) |  |  |  |  |  |  |  | Change [8]: -30%; Change [9]: 31%; Change [10]: 21%; Change [11]: -27%; IC50 [12]: < 300 µM; Change [13]: -25%; Change [14]: 0%
CC(C)(CO)CCCCC(=O)CCCC(C)(C)CO | 48% | -26% | -12% | 47% | 4% | -40% |  | IC50 [15]: < 10 µM
CC(C)(CO)CCCCC(=O)CCCCC(C)(CO)c1ccccc1 (stereo unspecified) |  |  |  |  |  |  | 1 µM | Change [8]: 17%; Change [9]: -8%; Change [10]: -8%; Change [11]: -5%; Change [13]: 18%; Change [14]: -18%
Cc1ccc(C(C)(CCCCC(=O)CCCCC(C)(C(=O)O)c2ccc(C)cc2)C(=O)O)cc1 (stereo unspecified) |  |  |  |  |  |  |  | Change [8]: 0%; Change [9]: 47%; Change [10]: 12%; Change [11]: 10%; IC50 [12]: < 300 µM; Change [13]: -11%; Change [14]: 0%
CC(C)(CO)Cc1cccc(C(=O)c2cccc(CC(C)(C)CO)c2)c1 | -11% | -14% | -8% | 1% | -5% | -29% | 52 µM | 
CC(C)(CCCCCCCC(=O)CCCCCCCC(C)(C)C(=O)O)C(=O)O | 86% | -81% | -63% | 44% | -45% | -85% | 5 µM | 
CC(CCCC(=O)CCCC(C)(C(=O)O)c1ccccc1)(C(=O)O)c1ccccc1 (stereo unspecified) | 12% | 36% | 27% | -4% | 65% | 10% |  | inhibition at 300 µM [7]: < 50%
CC(C)(CCCCCC(=O)CCCCC(C)(C)C(=O)O)C(=O)O | 72% | -30% | -62% | 240% | -51% | -65% | 3 µM | 
CC(C)(CCCCC(=O)CCCC(C)(C)C(=O)O)C(=O)O |  |  |  |  |  |  | 8 µM | Change [8]: -17%; Change [9]: 93%; Change [10]: 23%; Change [11]: 4%; Change [13]: -2%; Change [14]: 7%
CC(C)(CCCCCCC(=O)CCCCCCC(C)(C)C(=O)O)C(=O)O |  |  |  |  |  |  | 9 µM | 
CC(CO)(CCCCCC(=O)CCCCCC(C)(CO)c1ccccc1)c1ccccc1 (stereo unspecified) | 10% | 29% | 1% | 2% | 9% | 24% | 93 µM | 
CC(C)(CO)CCCC(=O)CCCC(C)(C)CO | 2% | -22% | 10% | 24% | 28% | -31% | 27 µM | 
CC(C)(CO)CCCCCC(=O)CCCCCC(C)(C)CO |  | -91% | -92% | 77% | -88% | -92% | 3 µM | 
CC(C)(Cc1cccc(C(=O)c2cccc(CC(C)(C)C(=O)O)c2)c1)C(=O)O |  |  |  |  |  |  |  | Change [17]: 7%; Change [18]: 7%; Change [19]: -24%; Change [20]: 2%; Change [21]: 34%; Change [22]: -43%
CC(C)(CO)CCCCCCC(=O)CCCCCCC(C)(C)CO |  |  |  |  |  |  | 2 µM | Change [23]: -50%
CC(C)(CO)CCCCCC(=O)CCCCC(C)(C)CO | 78% | -70% | -87% | 78% | -78% | -85% | 2 µM | 
Cc1ccc(C(C)(CO)CCCCC(=O)CCCCC(C)(CO)c2ccc(C)cc2)cc1 (stereo unspecified) |  |  |  |  |  |  |  | Change [8]: 61%; Change [9]: 46%; Change [10]: 0%; Change [11]: -2%; IC50 [12]: < 300 µM; Change [13]: 15%; Change [14]: -3%
CC(CCCCC(=O)CCCCC(C)(C(=O)O)c1ccccc1)(C(=O)O)c1ccccc1 (stereo unspecified) | 45% | 36% | -8% | 43% | 79% | -36% |  | inhibition at 300 µM [7]: < 50%
CC(C)Cc1ccc(C(C)(CCCCC(=O)CCCCC(C)(C(=O)O)c2ccc(CC(C)C)cc2)C(=O)O)cc1 (stereo unspecified) | 62% | -40% | -66% | 11% | -44% | -63% |  | IC50 [12]: < 300 µM
CC(CO)(CCCC(=O)CCCC(C)(CO)c1ccccc1)c1ccccc1 (stereo unspecified) | -11% | -18% | -17% | -14% | -32% | -20% |  | IC50 [12]: < 300 µM
CC(C)OC(=O)C(C)(C)Oc1ccc(C(=O)c2ccc(Cl)cc2)cc1 [FENOFIBRATE] | -14% | 19.8% | -8% | -41% | 11.6% | 6% |  | 
CCCCCCCCCCCCCCSCC(=O)O [TETRADECYLTHIOACETIC ACID] |  |  |  |  |  |  | 43 µM | 
